Among the data in ChEMBL document CHEMBL2016516, “Design, synthesis and biological evaluation of novel chalcone derivatives as antitubulin agents” (Bioorg Med Chem, 2012) are IC50 and Activity values, retold here.

In brackets after ≈: the same amount, converted by molar mass.

Assay [1] has as its system MCF7. The assay is described as follows: Antiproliferative activity against human MCF7 cells after 48 hrs by MTT assay. In kind it is functional, cell-based. The conditions noted are these: MCF7, 48 h. Put shortly: (§1)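 Cells grown to log phase in RPMI 1640 with 10% FBS, diluted to 2 × 10⁴ cells/mL and seeded, then incubated 24 h at 37 °C, 5% CO₂ before treatment. Samples at pre-set concentrations were added in six wells, with colchicine and CA-4 as references. After 48 h, MTT in PBS was added for 4 h, followed by extraction solution (10% SDS).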

Another assay relates to A549. The assay is described as follows: Antiproliferative activity against human A549 cells after 48 hrs by MTT assay. Type of assay: functional, cell-based. To be noted: A549, 48 h. Put shortly:
as §1
Background: Formazan colour is commonly taken as a measure of viable cells.

The nature of assay [2]: Inhibition of bovine tubulin polymerization after 20 mins by spectrophotometry. The arrangement: species or system Bos taurus. Put shortly: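 Tubulin was purified from bovine brain. Varying compound concentrations were preincubated with 10 µM tubulin in glutamate buffer at 30 °C, then cooled to 0 °C. GTP was added and the mixtures were moved to 0 °C cuvettes. They were then warmed to 30 °C in a recording spectrophotometer, with assembly followed turbidimetrically.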

The test system of assay [3] is MCF7. The assay is described as follows: Cell cycle arrest in human MCF7 cells assessed as accumulation in G0/G1 phase at 5 ug/ml after 24 hrs by flow cytometry (reference value: 47.79%). Type of assay: functional. Background: A flow cytometer gives signals particle by particle.
For assay [4], the system named is MCF7. The assay is described as follows: Cell cycle arrest in human MCF7 cells assessed as accumulation in S phase at 5 ug/ml after 24 hrs by flow cytometry (reference value: 8.06%). Type of assay: functional.
The test system of assay [5] is MCF7. The assay is described as follows: Cell cycle arrest in human MCF7 cells assessed as accumulation in G2/M phase at 5 ug/ml after 24 hrs by flow cytometry (reference value: 12.99%). In kind it is functional.

As usually defined, the IC50 is the concentration at which inhibition is half-maximal. A lower IC50 goes with inhibition by little substance. On to `Cc1ccc(C(=O)/C=C/c2cc(Br)cc(Br)c2Oc2c([N+](=O)[O-])cc(C(F)(F)F)cc2[N+](=O)[O-])cc1`, for which the IC50 in the assay with MCF7 [1] turned out to be 1.44 µg/mL (≈ 2.29 µM); in the assay on A549 it was 10.1 µg/mL (≈ 16.1 µM); in assay [2], 5.68 µg/mL (≈ 9.01 µM).
For `Cc1ccc(C(=O)/C=C/c2cc(Cl)cc(Cl)c2Oc2c([N+](=O)[O-])cc(C(F)(F)F)cc2[N+](=O)[O-])cc1`, the IC50 turned out to be 0.7 µg/mL (≈ 1.29 µM) in the assay with MCF7 [1], 10 µg/mL (≈ 18.6 µM) with A549 and 4.87 µg/mL (≈ 9 µM) in assay [2].
As to `Cc1ccc(C(=O)/C=C/c2cc(Br)ccc2Oc2c([N+](=O)[O-])cc(C(F)(F)F)cc2[N+](=O)[O-])cc1`, the IC50 stood at 0.55 µg/mL (≈ 0.998 µM) with MCF7 [1], 6.85 µg/mL (≈ 12.4 µM) in the assay on A549 and 6.41 µg/mL (≈ 11.6 µM) in assay [2].
In the case of `Cc1ccc(C(=O)/C=C/c2cc(Cl)ccc2Oc2c([N+](=O)[O-])cc(C(F)(F)F)cc2[N+](=O)[O-])cc1`, the IC50 was 0.03 µg/mL (≈ 0.0592 µM) with MCF7 [1], 0.95 µg/mL (≈ 1.87 µM) with A549 and 1.42 µg/mL (≈ 2.8 µM) in assay [2]. Further, the Activity is recorded as 2.36% in the assay with MCF7 [3], 1.55% in the assay on MCF7 [4] and 67.93% with MCF7 [5].
As for `COc1ccc(C(=O)/C=C/c2cc(Br)cc(Br)c2Oc2c([N+](=O)[O-])cc(C(F)(F)F)cc2[N+](=O)[O-])cc1`, the IC50 in the assay on MCF7 [1] turned out to be 3.53 µg/mL (≈ 5.46 µM); in the assay with A549, 13.2 µg/mL (≈ 20.4 µM); in assay [2] it was 6.02 µg/mL (≈ 9.32 µM).
As to `COc1ccc(C(=O)/C=C/c2cc(Cl)cc(Cl)c2Oc2c([N+](=O)[O-])cc(C(F)(F)F)cc2[N+](=O)[O-])cc1`, the IC50 was 2.69 µg/mL (≈ 4.83 µM) in the assay with MCF7 [1], 12.5 µg/mL (≈ 22.5 µM) in the assay with A549 and 6.56 µg/mL (≈ 11.8 µM) in assay [2].
The corresponding values for `COc1ccc(C(=O)/C=C/c2cc(Br)ccc2Oc2c([N+](=O)[O-])cc(C(F)(F)F)cc2[N+](=O)[O-])cc1` are 2.32 µg/mL (≈ 4.09 µM), 12.6 µg/mL (≈ 22.3 µM) and 4.08 µg/mL (≈ 7.19 µM).
The corresponding values for `COc1ccc(C(=O)/C=C/c2cc(Cl)ccc2Oc2c([N+](=O)[O-])cc(C(F)(F)F)cc2[N+](=O)[O-])cc1` are 1.83 µg/mL (≈ 3.5 µM), 11.5 µg/mL (≈ 22 µM) and 4.83 µg/mL (≈ 9.24 µM).
Take `O=C(/C=C/c1cc(Br)cc(Br)c1Oc1c([N+](=O)[O-])cc(C(F)(F)F)cc1[N+](=O)[O-])c1ccc(F)cc1`: the values for the IC50 (in the assay on MCF7 [1]; in the assay with A549; in assay [2]) were 8.06 µg/mL (≈ 12.7 µM), 120 µg/mL (≈ 190 µM) and 15.31 µg/mL (≈ 24.1 µM), respectively.
As for `O=C(/C=C/c1cc(Cl)cc(Cl)c1Oc1c([N+](=O)[O-])cc(C(F)(F)F)cc1[N+](=O)[O-])c1ccc(F)cc1`, the IC50 in the assay with MCF7 [1] was 5.02 µg/mL (≈ 9.21 µM); in the assay on A549 it was 29.3 µg/mL (≈ 53.8 µM); in assay [2], 9.62 µg/mL (≈ 17.6 µM).
For `O=C(/C=C/c1cc(Br)ccc1Oc1c([N+](=O)[O-])cc(C(F)(F)F)cc1[N+](=O)[O-])c1ccc(F)cc1`, the IC50 in the assay with MCF7 [1] is 6.01 µg/mL (≈ 10.8 µM); with A549, 26.3 µg/mL (≈ 47.4 µM); in assay [2], 12.31 µg/mL (≈ 22.2 µM).
The corresponding values for `O=C(/C=C/c1cc(Cl)ccc1Oc1c([N+](=O)[O-])cc(C(F)(F)F)cc1[N+](=O)[O-])c1ccc(F)cc1` are 5.17 µg/mL (≈ 10.1 µM), 23.8 µg/mL (≈ 46.6 µM) and 11.66 µg/mL (≈ 22.8 µM).
In the case of `O=C(/C=C/c1cc(Br)cc(Br)c1Oc1c([N+](=O)[O-])cc(C(F)(F)F)cc1[N+](=O)[O-])c1ccc(Cl)cc1`, the results for the IC50 (in the assay with MCF7 [1]; in the assay on A549; in assay [2]) were 6.76 µg/mL (≈ 10.4 µM), 19.4 µg/mL (≈ 29.9 µM) and 12.6 µg/mL (≈ 19.4 µM), respectively.
Take `O=C(/C=C/c1cc(Cl)cc(Cl)c1Oc1c([N+](=O)[O-])cc(C(F)(F)F)cc1[N+](=O)[O-])c1ccc(Cl)cc1`: the IC50 in the assay on MCF7 [1] is 4.54 µg/mL (≈ 8.08 µM); in the assay on A549, 17.2 µg/mL (≈ 30.7 µM); in assay [2], 6.34 µg/mL (≈ 11.3 µM).
As for `O=C(/C=C/c1cc(Br)ccc1Oc1c([N+](=O)[O-])cc(C(F)(F)F)cc1[N+](=O)[O-])c1ccc(Cl)cc1`, the IC50 in the assay on MCF7 [1] was found to be 4.74 µg/mL (≈ 8.29 µM); in the assay with A549, 16.5 µg/mL (≈ 28.9 µM); in assay [2] it was 7.14 µg/mL (≈ 12.5 µM).
For `O=C(/C=C/c1cc(Cl)ccc1Oc1c([N+](=O)[O-])cc(C(F)(F)F)cc1[N+](=O)[O-])c1ccc(Cl)cc1` the same measures were 3.21 µg/mL (≈ 6.09 µM), 11.7 µg/mL (≈ 22.2 µM) and 4.68 µg/mL (≈ 8.88 µM).
Consider `O=C(/C=C/c1cc(Br)cc(Br)c1Oc1c([N+](=O)[O-])cc(C(F)(F)F)cc1[N+](=O)[O-])c1ccc(Br)cc1`, for which the IC50 in the assay on MCF7 [1] came to 2.87 µg/mL (≈ 4.13 µM); in the assay with A549, 16.8 µg/mL (≈ 24.2 µM); in assay [2], 10.01 µg/mL (≈ 14.4 µM).
The corresponding values for `O=C(/C=C/c1cc(Cl)cc(Cl)c1Oc1c([N+](=O)[O-])cc(C(F)(F)F)cc1[N+](=O)[O-])c1ccc(Br)cc1` are 2.6 µg/mL (≈ 4.29 µM), 14.5 µg/mL (≈ 23.9 µM) and 9.46 µg/mL (≈ 15.6 µM).
For `O=C(/C=C/c1cc(Br)ccc1Oc1c([N+](=O)[O-])cc(C(F)(F)F)cc1[N+](=O)[O-])c1ccc(Br)cc1` the same measures were 2.17 µg/mL (≈ 3.52 µM), 13.7 µg/mL (≈ 22.3 µM) and 6.25 µg/mL (≈ 10.1 µM).
With `O=C(/C=C/c1cc(Cl)ccc1Oc1c([N+](=O)[O-])cc(C(F)(F)F)cc1[N+](=O)[O-])c1ccc(Br)cc1`, the IC50 stood at 1.41 µg/mL (≈ 2.47 µM) with MCF7 [1], 10.9 µg/mL (≈ 19 µM) in the assay with A549 and 4.62 µg/mL (≈ 8.08 µM) in assay [2].
As for `COc1cc2c(c(OC)c1OC)-c1ccc(OC)c(=O)cc1[C@@H](NC(C)=O)CC2` [COLCHICINE], the IC50 in the assay on MCF7 [1] came out at 0.51 µg/mL (≈ 1.28 µM); with A549 it was 0.74 µg/mL (≈ 1.85 µM); in assay [2], 1.7 µg/mL (≈ 4.26 µM). The values for the Activity in the assay with MCF7 [3], in the assay with MCF7 [4] and with MCF7 [5] were 1.96%, 1.34% and 78.1%, respectively.
In the case of `COc1ccc(/C=C\c2cc(OC)c(OC)c(OC)c2)cc1O` [COMBRETASTATIN A4], the results for the IC50 (in the assay on MCF7 [1]; in the assay on A549; in assay [2]) were 0.43 µg/mL (≈ 1.36 µM), 0.53 µg/mL (≈ 1.68 µM) and 0.81 µg/mL (≈ 2.56 µM), respectively.
